Results published in the EternaBench riboswitch data.

Tested on: MS2 coat protein
Assay: apparent Kd, MS2 coat protein; higher = weaker binding; RNA-MaP array; FMN 200 µM where present
Method in brief: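 Green signal was scaled to red-channel RNA signal and control-cluster median Fmax, and the apparent Kd was taken as the median of filtered per-cluster binding-curve fits. The binding series used SNAP-549-labelled MS2 coat protein from 0.7 or 1.5 nM, doubling to 3 µM, on designs transcribed by stalled E. coli RNA polymerase on Illumina sequencing-chip clusters. Each series ran without and then with constant ligand in 100 mM Tris-HCl pH 7.5, 80 mM KCl, 4 mM MgCl2, BSA, DTT, yeast tRNA and Tween-20.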

[1] = designed as: OFF switch for flavin mononucleotide, no ligand
[2] = ligand present: flavin mononucleotide, designed as: OFF switch for flavin mononucleotide
[3] = designed as: ON switch for flavin mononucleotide, no ligand
[4] = ligand present: flavin mononucleotide, designed as: ON switch for flavin mononucleotide

Row | Sequence | apparent Kd [1] [nM] | apparent Kd [2] [nM] | apparent Kd [3] [nM] | apparent Kd [4] [nM]
1 | UGGGCUACGUGGUCCGCCAGACGUAGAAGGGUCUACAUGAGGAUCACCCAUGUGACCGUUAGUGGACAGGAUAUACGCGGAGUG | 8.38 | 22.8 | – | –
2 | AAAUUGCUAGAGGAUAUCGGAUAGGAUCUAUUACGAGAAGGUUAGACAUGAGGAUCACCCAUGUUCUGUUGGGA | 42.6 | 123 | – | –
3 | AGUCGGAGCAGAGGAUAUACAUGAGGAUCACCCAUGUAAAUGAAUGAAGCCAGGAAACUGGCAAUGUAGAAGGCUGCUCCGACA | 18 | 52.8 | – | –
4 | UUUUAACAUGAGGAUCACCCAUGUGAGGAUAUCGAUAUUUAUAUUAAUAUUAAUAAAACGAGAAGGCACAUUUU | 71 | 87.2 | – | –
5 | GUGUAGUCAGGAUAUACAUAGGAAGAGAAGAGAAGAUAAGCACAUGAGGAUCACCCAUGUAGAAGGGACAGUGU | 65.1 | 70.7 | – | –
6 | GAUCGUAUCCUAGGAUAUUCAUUAAACAUGAGGAUCACCCAUGUUAAUUUGGGAGAAGGAGGAUACGAUCAACAGCGAAAGCUG | – | – | 10.6 | 5.15
7 | CGAUAACAUAGUUAUCCGUAGCGGACAUGAGGAUCACCCAUGUAGGAUAUGUUACUCAACGAGUAACAGAAGGACAUGAGUCUU | 18.1 | 114 | – | –
8 | AUCAGCUCGUCAGGAUAUACGUCUCUGCGUCAGCAGUGUGGUAAGAUCACAUGAGGAUCACCCAUGUAGAAGGGACGAGCUGAU | 42.9 | 691 | – | –
9 | UUUGUACAUGAGGAUCACCCAUGUUAGGAUAUCUCGCCGUCGGCUUGCCGACGGUAUUAGAGAAGGGACAAGGG | 136 | 108 | – | –
10 | AAGAAACAUGAGGAUCACCCAUGUAAUAAUAUGGGAGGAUAUACAAGGACAAUAGUCAAGGUAGAAGGCCUAAGAA | – | – | 175 | 27.5
11 | AAACUCAGAGGAUAUACAUAACACAGACUCUUCAUGCGUUCACAUGAGGAUCACCCAUGUAGAAGGCUGACAAC | 23.2 | 85.1 | – | –
12 | UUAUGUUUUGUAGGAUAUCAUAAGUUAUGUAUUAUAAUUGAAAUUUUGUUAUGAGAAGGACAUUUACAUGAGGAUCACCCAUGU | 13.6 | 9.96 | – | –
13 | ACAAGAUCAGGAUAUACAUGAGGAUCACCCAUGUAUAUCCAAAAAGGGCUUUCUACAUGUAGAAGGGAUCUUGU | 13.4 | 13.1 | – | –
14 | GACAUGAGGAUCACCCAUGUCCAACCAGAAGGCCAGGAAUCGGACCCGAGUAUCGGGUUCGAGAUGGAGGAUAUGGGCGCCGAA | – | – | 75.1 | 33.7
15 | GCUAUCGAACAGAAGGGACCGCGGCCGUGGCGGUCAGGAUAUGUAUGCAGUAGUGCCUACAUGAGGAUCACCCAUGUCCGCCGC | – | – | 629 | 218
16 | CCAUUUACUGAGGAUAUUGCAUCACCCGACUGAUAAGAAGGCAGAACAUGAGGAUCACCCAUGUGGGUACUCAC | 73.7 | 105 | – | –
17 | AUAGGCCUAGGAUAUACAUGAGGAUCACCCAUGUUAAUACUUCAAUCAUGAUAAACGUGUAGAAGGAGGAAUAA | 25.8 | 26.1 | – | –
18 | AUACAUGAGGAUCACCCAUGUUACUGGGUCUUUUUAGAACGUAGAAGGAUGUUUUUAUACAUAACAUAGGAUAUACAAUAUUGU | 51.8 | 48.9 | – | –
19 | CGGACAAUGCCCGAGACAUGAGGAUCACCCAUGUUAGCAGCACAGGAUAUCAUGUUUUGUAAAGGUGAGAAGGGUGAUUGCAUC | – | – | 102 | 68.2

Row | Sequence | apparent Kd [1] [nM] | apparent Kd [2] [nM] | apparent Kd [3] [nM] | apparent Kd [4] [nM]
20 | AAAAUCUAUUGAGGAUAUUCAUACACUGCAUACGGAGAAGGCAAACAAUCAUGAGGACAUGAGGAUCACCCAUGUUGUGACCAU | – | – | 17.6 | 15.3
21 | ACAUGAGGAUCACCCAUGUGAACAUAGGAUAUUGGUGAUCAGGCAUGUUAUACAGGAUAUGUCUGCGAGAAGGAUGCACGUUGC | – | – | 567 | 341
22 | GGUUGUCAUAGUCAUCCUUUCCGUACAUGAGGAUCACCCAUGUAGGAUAUGCUACUCACGGUGUGGCAGAAGGGCGUGUGUCUU | 17.9 | 19.9 | – | –
23 | UGCAAAAUUGCAACAUGAGGAUCACCCAUGUCUGGGUUGGCCAAGGAUAUGCUUCUAAUCCUAGUGCAGAAGGUGGAAACUCAU | – | – | 201 | 530
24 | GCUGCAAAGUAAGGAUAUGCCUAGGAAACCUAGGCAGAAGGUACAUGAGGAUCACCCAUGUUAACUCAAAGAGAAUAAAGCAGC | 16.8 | 28.6 | – | –
25 | GGUAUCGGAGGAGGAUAUGAGCGUAUCGCUGCCUCAGAAGGCCUACUGAUACAUGAGGAUCACCCAUGUUGCGGUAAUCCUACU | 283 | 23.5 | – | –
26 | AUAUGAUAGAUAGGAUAUACUAUGGUUGAAGAAGUAGAAGGAUCAAUUGGGAAAUGUACAUGAGGAUCACCCAUGUUAUGGGUU | – | – | 943 | 493
27 | AGUCGGAGCAGAGGAUAUACAUGAGGAUCACCCAUGUAAUAAAGUGAAGCCUGGAAGCAGGCAAUGUAGAAGGCUGCUCCGACA | 11.1 | 81.8 | – | –
28 | UUAUUAAGUGUGAGGAUAUGCUGGUCCUUGGAUCAGCAGAAGGCACAUGAGGAUCACCCAUGUAAUAUAUUUAU | 103 | 389 | – | –
29 | UGUUGUUCCGCAGGAUAUGUAUUAGAUUAUAAUACAGAAGGGCGAUAACAUGAGGAUCACCCAUGUGUGGACAAUAAGGAAGAG | – | – | 602 | 81.2
30 | CCUGAGUCAGGAUAUUGUACCGGCCUGAAGCCAGACCGACCCAAGAAGGGACAUGAGGAUCACCCAUGUGAAAA | 23.1 | 24.7 | – | –
31 | AAAAAACAUGAGGAUCACCCAUGUGAGGAUAUUGGUAUUCAGGGUAUAAUCUCAAUAGCGAGAAGGCGCAUAAA | 43.6 | 44.3 | – | –
32 | UGGCGCAUGUGAGGAUAUAAUGGGUAGUAACUAUUAGAAGGUACAUGAGGAUCACCCAUGUACUUGGGUUUAUCAGGAACUCCU | 7.02 | 6.7 | – | –
33 | CUUUUGUGAGGAUAUCAGUAGUAAAUAAAUAAAAUUAAUACUGAGAAGGCACAUGAGGAUCACCCAUGUUCCUC | 33.1 | 162 | – | –
34 | UUGGACGUCGUAGGAUAUCUAGGAUAUUCCUACAUGAGGAUCACCCAUGUUGACAUGGAAGAAGGACAGAAGGACGAUGUCCAU | – | – | 14.9 | 11
35 | GGUUGUCAUAGUCAUCCUUAACGUACAUGAGGAUCACCCAUGUAGGAUAUGCUACUCAAAGAGUAGCAGAAGGGCGUGUGUCUU | 31 | 35.5 | – | –
36 | AAGCACAGAGGAUAUACAUGGGUAAAAAAAAAAAAAAAAAAACAUGAGGAUCACCCAUGUAGAAGGCUGUGCAA | 81.6 | 67 | – | –
37 | GGAAUAUUUACAGGAUAUCAUUUGUAAAUUCGAUGAGAAGGGUAGAUGUCUUACACGACUUGUUACAUGAGGAUCACCCAUGUU | – | – | 43.3 | 33.3
38 | CUUAUGUGAGGAUAUCAGUAGUAAAAAAAUAAAAUUACUACUGAGAAGGCACAUGAGGAUCACCCAUGUGUCUC | 20.4 | 22.2 | – | –

Row | Sequence | apparent Kd [1] [nM] | apparent Kd [2] [nM] | apparent Kd [3] [nM] | apparent Kd [4] [nM]
39 | AUGAAAGUAACACAGGAUAUCGAGGAUACAACAUGAGGAUCACCCAUGUACAUACGAACGUAUAACGAGAAGGGUGGAUGAUCUUC | – | – | 244 | 639
40 | AAAUUGGUAGAGGAUAUCGCACAGGAUUUACUGCGAGAAGGCUGCACAUGAGGAUCACCCAUGUUUUGUUGCGA | 15.2 | 18.1 | – | –
41 | UCGUGUCAUGUAGGAUAUGACACAGGAAACUGGUCAGAAGGACAUGAGGAUCACCCAUGUAAAAUGUUCAAGAAUAACGCAUGC | 78.8 | 161 | – | –
42 | CACUGCAAUGUAGGAUAUCGACUGGAAUACAGUCGAGAAGGACAUGAGGAUCACCCAUGUACUUUGAGUGAAUAAUAAGCAGUG | 15.9 | 59.4 | – | –
43 | GCUGGUCGAGGAUAUACGUGACGUGCUUCGGCACGAGGUCUACAUGAGGAUCACCCAUGUAGAAGGCGACCAGC | 14.5 | 52.7 | – | –
44 | CUUUUGUGAGGAUAUCAGUAGUAAAAAAAUAAUAUUACUACUGAGAAGGCACAUGAGGAUCACCCAUGUUCCUC | 36 | 276 | – | –
45 | AACAAACAUGAGGAUCACCCAUGUCAGGAUAUGCACAAACAAACAAACAAACAAGCAAGCAGAAGGGACACAAC | 21.7 | 39.7 | – | –
46 | GUCAGCUCGUGAGGAUAUACAUGUGCUGGAUACAGCAUUAAAUUUUUCACAUGAGGAUCACCCAUGUAGAAGGCACGAGCUGAU | 19.2 | 49.6 | – | –
47 | UGUGCGUAUGUGAGGAUAUGCUGGUCCUUGGAUCAGCAGAAGGCACAUGAGGAUCACCCAUGUGGUGUCGUACU | 296 | 25.7 | – | –
48 | UAUAGGCUAGGAUAUACAACACUUGGUUCGAAUGUUUGGAGACAUGAGGAUCACCCAUGUAGAAGGAGCAUUUC | 64.8 | 190 | – | –
49 | GAUCCUUCUGUUAGGAUAUGCUUUGGGCUUCCGCAGCAGAAGGAACAUGAGGAUCACCCAUGUCAAAUAACAUC | 21.4 | 22.8 | – | –
50 | GUUAUUGACAAGAAGGCAAACAUGAGGAUCACCCAUGUUCUACAUGUAUAUUGAGGAUAUUGCCAAUACAUGAGGAUCACCCAG | 45 | 53.3 | – | –
51 | CCUCGACAUGAGGAUCACCCAUGUCAGGAUAUUGUGUCUCGGGUUUUUUACCGAAAGGCGAGAAGGGAUGUGUG | 16.1 | 21 | – | –
52 | GUACUGUAGUGAGGAUAUACGAGUUCGAUAGAACGGCGAUCCAAUUAUACAUGAGGAUCACCCAUGUAGAAGGCACUUCAGUAC | 8.88 | 50 | – | –
53 | UGGUGUGAAUAGGAUAUGAACUCUGCCAGGAUAUCAGAAGGGUUUACAUGAGGAUCACCCAUGUCAUCCACUGC | 18.8 | 18.9 | – | –
54 | ACAUGAGGAUCACCCAUGUUAAACGAGGAUAUAUGACUGCACAUGAGGUUCACCCAUGUUCUACCGUAGAAGGUGUAAAUAAUU | – | – | 68.5 | 70.6
55 | GGAUAGGACAGAGGAUAUACGUGCUAGAGAUACUAACAAAAUUUCCUCACAUGAGGAUCACCCAUGUAGAAGGCUGUCCUAUCG | 193 | 187 | – | –
56 | AAAAAACAUGAGGAUCACCCAUGUGAGGAUAUGAUGAAAGAUUGAAAAAGGUUGAAAGUCAGAAGGUAUGUGAA | 56.9 | 59.7 | – | –
